# From publication PMC8296307 (Epilepsy research, 2021)
# Read-outs that look alike come from different tables or passages of the source.
# What was measured:
# [1] = system: C57BL/6J mice; assay: Locomotor activity in open field; format: in vivo, mouse
# [2] = system: juvenile Fmr1 knockout mice; assay: Audiogenic seizures; format: in vivo, mouse; conditions: for lethality: vehicle 60%; for seizure prevalence (TCS): vehicle 70%; for mean WRJ duration (± SD): vehicle 10 (±5)
# [3] = molecular target: T1, h5-HT2C-INI (Homo sapiens, UniProt P28335); format: binding; conditions: [3H]Mesulergine, one-site fit Ki
# T1 sequence (P28335 33-458): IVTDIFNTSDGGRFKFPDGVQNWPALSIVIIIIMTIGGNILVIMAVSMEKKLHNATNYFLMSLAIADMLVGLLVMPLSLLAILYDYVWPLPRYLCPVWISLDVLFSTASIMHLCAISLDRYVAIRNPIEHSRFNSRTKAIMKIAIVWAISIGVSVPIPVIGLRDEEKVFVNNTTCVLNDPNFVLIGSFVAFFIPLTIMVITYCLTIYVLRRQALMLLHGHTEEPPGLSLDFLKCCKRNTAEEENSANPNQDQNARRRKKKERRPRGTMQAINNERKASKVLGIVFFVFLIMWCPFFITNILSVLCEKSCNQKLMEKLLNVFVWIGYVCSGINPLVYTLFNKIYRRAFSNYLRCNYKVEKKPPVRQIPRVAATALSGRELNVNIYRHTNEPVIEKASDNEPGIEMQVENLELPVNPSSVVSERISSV
# [4] = molecular target: T2, m5-HT2A (Mus musculus, UniProt P35363); assay: 5-HT2AR-mediated phosphoinositide hydrolysis, m5-HT2A in HEK293 cells; format: cell-based
# T2 sequence (P35363 whole entry): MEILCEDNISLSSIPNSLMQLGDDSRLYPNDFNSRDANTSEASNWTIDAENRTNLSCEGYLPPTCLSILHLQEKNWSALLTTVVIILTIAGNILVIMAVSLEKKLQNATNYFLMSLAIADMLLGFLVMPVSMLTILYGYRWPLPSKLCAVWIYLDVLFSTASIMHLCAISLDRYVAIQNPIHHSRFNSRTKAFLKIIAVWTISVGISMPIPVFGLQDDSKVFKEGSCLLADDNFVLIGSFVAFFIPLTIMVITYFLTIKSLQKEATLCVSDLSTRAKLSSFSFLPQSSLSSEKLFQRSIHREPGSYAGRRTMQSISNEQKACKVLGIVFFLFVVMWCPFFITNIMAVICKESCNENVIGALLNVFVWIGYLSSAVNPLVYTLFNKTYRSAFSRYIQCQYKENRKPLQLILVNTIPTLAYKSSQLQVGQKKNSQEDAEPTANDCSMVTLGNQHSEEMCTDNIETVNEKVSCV
# [5] = molecular target: T3, m5-HT2C-VNV (Mus musculus, UniProt P34968, I157V/I161V); format: binding
# T3 sequence (P34968 33-459 I157V/I161V): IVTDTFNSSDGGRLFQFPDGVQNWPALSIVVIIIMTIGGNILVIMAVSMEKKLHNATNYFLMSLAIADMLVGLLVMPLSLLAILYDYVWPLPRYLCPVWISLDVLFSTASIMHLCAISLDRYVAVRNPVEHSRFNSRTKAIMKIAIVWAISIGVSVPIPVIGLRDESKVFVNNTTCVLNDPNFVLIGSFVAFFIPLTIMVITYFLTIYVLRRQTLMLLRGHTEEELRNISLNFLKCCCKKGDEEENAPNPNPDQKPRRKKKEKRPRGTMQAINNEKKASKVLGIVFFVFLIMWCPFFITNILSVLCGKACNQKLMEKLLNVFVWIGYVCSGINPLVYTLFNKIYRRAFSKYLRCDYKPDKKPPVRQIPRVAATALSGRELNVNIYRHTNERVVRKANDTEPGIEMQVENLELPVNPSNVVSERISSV
# [6] = molecular target: T3, m5-HT2C-VNV; assay: 5-HT2CR-mediated phosphoinositide hydrolysis, m5-HT2C-VNV in HEK293 cells; format: cell-based; conditions: for agonist efficacy: relative to 5-HT
# [7] = molecular target: T1, h5-HT2C-INI; assay: 5-HT2CR-mediated phosphoinositide hydrolysis, h5-HT2C-INI in HEK293 cells; format: cell-based; conditions: for agonist efficacy: relative to 5-HT
# [8] = molecular target: h5-HT2A (Homo sapiens, UniProt P28223); assay: 5-HT2AR-mediated phosphoinositide hydrolysis, h5-HT2A in HEK293 cells; format: cell-based; conditions: relative to 5-HT
# Chain of h5-HT2A (P28223 whole entry): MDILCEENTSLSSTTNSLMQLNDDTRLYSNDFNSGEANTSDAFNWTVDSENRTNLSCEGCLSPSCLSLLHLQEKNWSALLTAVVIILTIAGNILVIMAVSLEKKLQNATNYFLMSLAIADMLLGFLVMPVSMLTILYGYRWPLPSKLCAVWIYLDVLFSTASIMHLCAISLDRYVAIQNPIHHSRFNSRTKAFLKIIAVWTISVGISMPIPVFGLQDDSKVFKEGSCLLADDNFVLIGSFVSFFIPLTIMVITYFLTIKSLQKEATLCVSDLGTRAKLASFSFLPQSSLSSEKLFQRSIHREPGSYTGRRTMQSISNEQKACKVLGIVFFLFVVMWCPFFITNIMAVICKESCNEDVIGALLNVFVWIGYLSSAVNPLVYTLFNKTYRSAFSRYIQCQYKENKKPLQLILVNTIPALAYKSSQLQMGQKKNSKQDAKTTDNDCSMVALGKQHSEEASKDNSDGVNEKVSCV
# [9] = system: C57BL/6J mice; assay: DOI-elicited head-twitch response; format: in vivo, mouse; conditions: for HTR (mean count): 10-minute session
# Method in brief: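 C57BL/6J mice were acclimated to the testing room for ≥60 min. They then received s.c. vehicle (Milli-Q water) or test compound (1, 3 or 5.6 mg/kg), followed 10 min later by s.c. 5-HT2R agonist challenge (1.0 mg/kg). After a further 10 min, mice were placed in the open field for a 10-min session. Head twitches (rapid, discrete head jerks) were counted with a tally counter by an observer blind to treatment.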
# [10] = molecular target: T2, m5-HT2A; assay: Radioligand competition binding, [3H]Ketanserin, m5-HT2A in HEK293 membranes
# [11] = system: juvenile Fmr1 knockout mice; conditions: ref Armstrong et al., 2020; cited from earlier work
# [12] = system: C57BL/6J mice; assay: Head-twitch response; format: in vivo, mouse; conditions: vehicle 2.6
# [13] = steady-state clinical dosing of 10 mg twice daily in monkeys; ref FDA briefing document NDA22529; cited from earlier work
# [14] = phosphoinositide hydrolysis, mean
# [15] = phosphoinositide hydrolysis, mean (95% CI)
# [16] = 30 mg/kg i.p., 30 min before test
# [17] = lorcaserin 5.6 mg/kg with M100907 0.03 mg/kg pretreatment
compound,measurement,setting,value
Cc1cc2c(cc1Cl)N(C(=O)Nc1ccc(Oc3cccnc3C)nc1)CC2 [SB242084],effect on lorcaserin (3 mg/kg) reduced locomotor activity,[1]; SB242084 0.5 mg/kg and 1 mg/kg s.c.,overturned
COc1cccc([C@H](O)C2CCN(CCc3ccc(F)cc3)CC2)c1OC [M100907],lethality,[2]; 0.03 mg/kg i.p. alone,88%
same,seizure prevalence (TCS),[2]; 0.03 mg/kg i.p. alone,100%
"COc1cc(CC(C)N)c(OC)cc1I (racemic) [DOI, (±)-2,5-dimethoxy-4-iodoamphetamine]",Ki,[3]; mean,96 nM
same,pKi (95% CI),[3]; mean (95% CI),7.02 (7.11 to 6.93)
same,EC50,[4]; [14],1 nM
same,pEC50 (95% CI),[4]; [15],9.00 (9.44 to 8.57)
same,agonist efficacy,[4]; relative to 5-HT,full efficacy m5-HT2AR agonist activity
same,Ki,"[5]; [3H]Mesulergine, one-site fit Ki, mean",65 nM
same,pKi (95% CI),"[5]; [3H]Mesulergine, one-site fit Ki, mean (95% CI)",7.19 (7.28 to 7.10)
same,EC50,[6]; [14],8 nM
same,pEC50 (95% CI),[6]; [15],8.10 (8.41 to 7.80)
same,agonist efficacy,[6],full agonists
same,EC50,[7]; [14],4.1 nM
same,pEC50 (95% CI),[7]; [15],8.39 (8.76 to 8.04)
same,agonist efficacy,[7],full agonists
same,agonist efficacy,[8],full efficacy h5-HT2AR agonist activity
same,HTR (mean count),[9]; DOI 1 mg/kg s.c. alone,37.6
same,more HTRs than SB242084 plus lorcaserin,[9]; DOI 1 mg/kg vs SB242084 plus lorcaserin 3 mg/kg,5 fold
same,Ki,"[10]; [3H]Ketanserin, one-site fit Ki, mean",33 nM
same,pKi (95% CI),"[10]; [3H]Ketanserin, one-site fit Ki, mean (95% CI)",7.48 (7.54 to 7.42)
same,pKi (95% CI) at the high-affinity site,[10]; two-site fit Ki model,8.01 (8.70 to 7.64)
same,pKi (95% CI) at the low-affinity site,[10]; two-site fit Ki model,7.02 (7.32 to 6.30)
CN1C[C@@H](NS(=O)(=O)N(C)C)C[C@@H]2c3cccc4c3c(cn4C)C[C@H]21 [Mesulergine],Ki,[5],3.39 nM
"Cc1cccc(C#Cc2ccccc2)n1 [MPEP, 2-methyl-6-(phenylethynyl)pyridine]",lethality,[2]; [16],12%
same,seizure prevalence (TCS),[2]; [16],12%
same,mean latency (± SD) to first episode of WRJ,"[2]; 30 mg/kg, vehicle 36 (±11)",160 (±19) seconds
O=C(c1ccc(F)cc1)C1CCN(CCn2c(=O)[nH]c3ccccc3c2=O)CC1 [Ketanserin],Ki,"[10]; pKi (95% CI), [3H]Ketanserin, one-site fit Ki, mean (95% CI)",2.69 nM
"CN(C)[C@H]1CCc2c(cccc2-c2ccccc2F)C1 [FPT, (S)-5-(2’-Fluorophenyl)-N,N-dimethyl-1,2,3,4-tetrahydronaphthalen-2-amine]",prevention of AGSs,[11],completely prevents AGSs
C[C@H]1CNCCc2ccc(Cl)cc21 [Lorcaserin],HTR (mean count),[12]; 3 mg/kg s.c. alone,4.1
same,HTR (mean count),[12]; lorcaserin 3 mg/kg with SB242084 0.5 mg/kg s.c.,7
same,HTR (mean count),[12]; lorcaserin 3 mg/kg with SB242084 1 mg/kg s.c.,6.3
same,EC50,"[4]; EC50, phosphoinositide hydrolysis, mean",212 nM
same,Emax,[4]; HEK293,84.6%
same,EC50,"[4]; pEC50 (95% CI), phosphoinositide hydrolysis, mean (95% CI)",209 nM
same,Ki,[5],741 nM
same,EC50,[6],15.8 nM
same,agonist efficacy,[6],full agonists
same,agonist efficacy,[7],full agonists
same,HTR (mean count),[9]; lorcaserin 3 mg/kg plus DOI 1 mg/kg,44.1
same,HTR (mean count),[9]; lorcaserin 5.6 mg/kg plus DOI 1 mg/kg,44.9
same,Ki,"[10]; Ki, [3H]Ketanserin, one-site fit Ki, mean",4460 nM
same,brain concentrations,[13],~ 1.7 μM
same,lethality,[2]; 1 mg/kg i.p.,67%
same,seizure prevalence (TCS),[2]; 1 mg/kg i.p.,83%
same,lethality,[2]; 3 mg/kg i.p.,28%
same,seizure prevalence (TCS),[2]; 3 mg/kg i.p.,56%
same,attenuation of AGS lethality,"[2]; 3 mg/kg, relative to vehicle, not significant (P=0.06)",32%
same,attenuation of AGS prevalence,"[2]; 3 mg/kg, relative to vehicle, not significant (P=0.5)",14%
same,mean WRJ duration (± SD),[2]; 5.6 mg/kg alone,19 (±12) seconds
same,lethality,[2]; 5.6 mg/kg i.p.,78%
same,seizure prevalence (TCS),[2]; 5.6 mg/kg i.p.,94%
same,mean WRJ duration (± SD),[2]; 5.6 mg/kg in combination with M100907 0.03 mg/kg,20 (±14) seconds
same,mean TCS onset latency (± SD),"[2]; 5.6 mg/kg, vehicle 41 (±8)",58 (±21) seconds
same,lethality,[2]; 10 mg/kg i.p.,78%
same,seizure prevalence (TCS),[2]; 10 mg/kg i.p.,89%
same,effect on WRJ latency,"[2]; 1, 3, 5.6, 10 mg/kg",did not affect WRJ latency
same,prevention of AGSs,[2]; 1-10 mg/kg i.p.,ineffective at preventing AGSs
same,lethality,[2]; [17],50%
same,seizure prevalence (TCS),[2]; [17],90%
same,behaviours observed in treated animals,[2]; some animals that received lorcaserin,purposeless oral movements
same,effect on locomotor activity,"[1]; 3 mg/kg s.c. alone, relative to vehicle (P<0.0001)",significantly reduced locomotor activity
same,effect on locomotor activity,"[1]; lorcaserin 3 mg/kg combined with SB242084 0.5 mg/kg, relative to vehicle (P=0.0003)",significantly enhanced locomotor activity
